Activity calls are given as the source filed them. The calls are words filed in the database; no cut-off is given here.
Columns and labels:
P388 [1] = assay: Antitumor activity against mouse P388 cells allografted in mouse assessed as increase of median life span at 200 mg/kg, ip on day 1, 5 and 9 measured up to 60 days relative to control; format: functional; conditions: route intraperitoneal
Outline: (§1)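 BDF1 or CDF1 mice inoculated ip with ascitic P388 leukemia cells. Dosing ip on days 1, 5 and 9. Deaths recorded for 60 days; % increase in median life span over controls. "Cures" are survivors/total at 60 days.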

B16 [2] = assay: Antitumor activity against mouse B16 cells allografted in BDF1 mouse assessed as increase of median life span at 200 mg/kg, ip on day […] measured up to 80 days relative to control; format: functional; conditions: route intraperitoneal
P388 [3] = assay: Antitumor activity against mouse P388 cells allografted in mouse assessed as increase of median life span at 50 mg/kg, ip on day 1, 5 and 9 measured up to 60 days relative to control; format: functional; conditions: route intraperitoneal; outline: as §1
P388 [4] = assay: Antitumor activity against mouse P388 cells allografted in mouse assessed as disease cure at 50 mg/kg, ip on day 1, 5 and 9 measured up to 60 days; format: functional, organism-based; design: dose 50 mg/kg
Outline: (§2)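 BDF1 or CDF1 mice inoculated ip with ascitic P388 leukemia cells, dosed ip on days 1, 5 and 9. Deaths recorded for 60 days; "cures" taken as number of survivors/total at 60 days.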

B16 [5] = assay: Antitumor activity against mouse B16 cells allografted in BDF1 mouse assessed as increase of median life span at 25 mg/kg, ip on day 1 to 9 measured up to 80 days relative to control; format: functional; conditions: route intraperitoneal
Outline: (§3)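 BDF1 mice implanted ip with a homogenate from 0.05 g of B16 tumor. Test agent given ip on days 1-9. Deaths recorded for 80 days. Result is % increase in median life span over untreated controls. "Cures" are survivors/total at 80 days.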

B16 [6] = assay: Antitumor activity against mouse B16 cells allografted in BDF1 mouse assessed as disease cure at 25 mg/kg, ip on day 1 to 9 measured up to 80 days; format: functional, organism-based; design: dose 25 mg/kg
Outline: (§4)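 BDF1 mice implanted ip with homogenate from 0.05 g of B16 tumor, then dosed ip on days 1-9. Deaths recorded for 80 days; "cures" scored as survivors/total at 80 days.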

P388 [7] = assay: Antitumor activity against mouse P388 cells allografted in mouse assessed as increase of median life span at 250 mg/kg, ip on day 1, 5 and 9 measured up to 60 days relative to control; format: functional; conditions: route intraperitoneal; outline: as §1
P388 [8] = assay: Antitumor activity against mouse P388 cells allografted in mouse assessed as disease cure at 250 mg/kg, ip on day 1, 5 and 9 measured up to 60 days; format: functional, organism-based; design: dose 250 mg/kg; outline: as §2
B16 [9] = assay: Antitumor activity against mouse B16 cells allografted in BDF1 mouse assessed as increase of median life span at 100 mg/kg, ip on day 1 to 9 measured up to 80 days relative to control; format: functional; conditions: route intraperitoneal; outline: as §3
P388 [10] = assay: Antitumor activity against mouse P388 cells allografted in mouse assessed as increase of median life span at 300 mg/kg, ip on day 1, 5 and 9 measured up to 60 days relative to control; format: functional; conditions: route intraperitoneal; outline: as §1
P388 [11] = assay: Antitumor activity against mouse P388 cells allografted in mouse assessed as disease cure at 300 mg/kg, ip on day 1, 5 and 9 measured up to 60 days; format: functional, organism-based; design: dose 300 mg/kg; outline: as §2
B16 [12] = assay: Antitumor activity against mouse B16 cells allografted in BDF1 mouse assessed as increase of median life span at 6.2 mg/kg, ip on day 1 to 9 measured up to 80 days relative to control; format: functional; conditions: route intraperitoneal; outline: as §3
P388 [13] = assay: Antitumor activity against mouse P388 cells allografted in mouse assessed as increase of median life span at 12.5 mg/kg, ip on day 1, 5 and 9 measured up to 60 days relative to control; format: functional; conditions: route intraperitoneal; outline: as §1
B16 [14] = assay: Antitumor activity against mouse B16 cells allografted in BDF1 mouse assessed as increase of median life span at 50 mg/kg, ip on day 1 to 9 measured up to 80 days relative to control; format: functional; conditions: route intraperitoneal; outline: as §3
P388 [15] = assay: Antitumor activity against mouse P388 cells allografted in mouse assessed as increase of median life span at 25 mg/kg, ip on day 1, 5 and 9 measured up to 60 days relative to control; format: functional; conditions: route intraperitoneal; outline: as §1
P388 [16] = assay: Antitumor activity against mouse P388 cells allografted in mouse assessed as disease cure at 25 mg/kg, ip on day 1, 5 and 9 measured up to 60 days; format: functional, organism-based; design: dose 25 mg/kg; outline: as §2
B16 [17] = assay: Antitumor activity against mouse B16 cells allografted in BDF1 mouse assessed as disease cure at 6.2 mg/kg, ip on day 1 to 9 measured up to 80 days; format: functional, organism-based; design: dose 6.2 mg/kg; outline: as §4

Molecule `O=C1c2c(O)ccc(O)c2C(=O)c2c(NCCN(CCO)CCO)ccc(NCCN(CCO)CCO)c21` has an ILS at 200 mg/kg (P388 [1]) of 306% and an ILS at 200 mg/kg (B16 [2]) of 212%.
For `CN(C)CCCNc1ccc(NCCCN(C)C)c2c1C(=O)c1c(O)ccc(O)c1C2=O`, the ILS at 50 mg/kg (P388 [3]) was 29%, the Activity (P388 [4]) was “inactive” and the ILS at 25 mg/kg (B16 [5]) was 25%. For the same molecule, the Activity (B16 [6]) was “inactive”.
`CN(C)CCNc1ccc(NCCN(C)C)c2c1C(=O)c1ccc(C(=O)O)cc1C2=O` was tested, and the ILS at 250 mg/kg (P388 [7]) was 0% and the Activity (P388 [8]) was “inactive”.
In the case of `O=C1c2c(O)ccc(O)c2C(=O)c2c(NCCNCCN3CCOCC3)ccc(NCCNCCN3CCOCC3)c21`, the ILS at 200 mg/kg (P388 [1]) is reported as 136% and the ILS at 100 mg/kg (B16 [9]) is reported as 233%.
In the case of `O=C1c2c(O)ccc(O)c2C(=O)c2c(NCCCNCCO)ccc(NCCCNCCO)c21`, the ILS at 50 mg/kg (P388 [3]) is reported as 191%, the ILS at 25 mg/kg (B16 [5]) is reported as 100% and the Activity (B16 [6]) is reported as “inactive”.
In the case of `C[N+](C)(C)CCNc1ccc(NCC[N+](C)(C)C)c2c1C(=O)c1ccccc1C2=O`, the ILS at 300 mg/kg (P388 [10]) is reported as 0% and the Activity (P388 [11]) is reported as “inactive”.
With `CN(C)CCCCNc1ccc(NCCCCN(C)C)c2c1C(=O)c1ccccc1C2=O` the ILS at 250 mg/kg (P388 [7]) was 0% and the Activity (P388 [8]) was “inactive”.
`O=C1c2c(O)ccc(O)c2C(=O)c2c(NCCNCCCO)ccc(NCCNCCCO)c21` gave an ILS at 6.2 mg/kg (B16 [12]) of 357% and an ILS at 12.5 mg/kg (P388 [13]) of 191%.
With `O=C1c2ccccc2C(=O)c2c(NCCN(CCO)CCO)ccc(NCCN(CCO)CCO)c21` the ILS at 300 mg/kg (P388 [10]) was 73%, the Activity (P388 [11]) was “inactive” and the ILS at 50 mg/kg (B16 [14]) was 88%.
In the case of `NCCCNc1ccc(NCCCN)c2c1C(=O)c1c(O)ccc(O)c1C2=O`, the ILS at 25 mg/kg (P388 [15]) is reported as 83%, the Activity (P388 [16]) is reported as “inactive” and the ILS at 6.2 mg/kg (B16 [12]) is reported as 87%. For the same molecule, the Activity (B16 [17]) was “inactive”.

— ChEMBL document CHEMBL3244336, “Antitumor agents. 1. 1,4-Bis[(aminoalkyl)amino]-9,10-anthracenediones” (J Med Chem, 1979)
